ChEMBL document CHEMBL4130543, “Bacilotetrins A and B, Anti-Staphylococcal Cyclic-Lipotetrapeptides from a Marine-Derived Bacillus subtilis” (J Nat Prod, 2017)
≈ marks a conversion by molar mass, not a printed value. Calls of active or inactive are those of the source. No cut-off for these calls is given here.

Key:
Staphylococcus aureus [1] = test: Antibacterial activity against methicillin-resistant Staphylococcus aureus SA1199B after 24 hrs by MTT dye based broth microdilution method; format: functional
Staphylococcus aureus [2] = test: Antibacterial activity against methicillin-resistant Staphylococcus aureus isolate XU2120 after 24 hrs by MTT dye based broth microdilution method; format: functional; details: isolate XU2120, 24 h
Staphylococcus aureus [3] = test: Antibacterial activity against methicillin-resistant Staphylococcus aureus isolate EMRSA-15 after 24 hrs by MTT dye based broth microdilution method; format: functional
Staphylococcus aureus [4] = test: Antibacterial activity against […] after 24 hrs by MTT dye based broth microdilution method; format: functional; details: ATCC 25923, 24 h
Staphylococcus aureus [5] = test: Antibacterial activity against methicillin-resistant Staphylococcus aureus RN4220 after 24 hrs by MTT dye based broth microdilution method; format: functional
Prostatic carcinoma cell = test: Cytotoxicity against human prostate cancer cells at 3 to 30 ug/ml after 48 hrs by SRB assay; format: cell-based
Outline: (§1)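 Cells plated in 96-well format with test samples at 30, 10 and 3 μg/mL for 48 h. Adherent cells fixed in 50% (wt/vol) trichloroacetic acid, stained 60 min with 0.4% sulforhodamine B in 1% acetic acid, bound dye dissolved in 10 mM Tris base, absorbance read at 510 nm.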

[6] = Cytotoxicity against human hepatic cancer cells at 3 to 30 ug/ml after 48 hrs by SRB assay; format: cell-based; outline: as §1

Row | Structure (SMILES) | MIC (Staphylococcus aureus [1]) [µg/mL] | MIC (Staphylococcus aureus [2]) [µg/mL] | MIC (Staphylococcus aureus [3]; isolate EMRSA-15, 24 h) [µg/mL] | MIC (Staphylococcus aureus [4]) [µg/mL] | MIC (Staphylococcus aureus [5]; RN4220, 24 h) [µg/mL] | MIC (Staphylococcus aureus [3]) | Activity (Prostatic carcinoma cell) | Activity [6] | MIC (Staphylococcus aureus [5])
1 | CCn1cc(C(=O)O)c(=O)c2cc(F)c(N3CCNCC3)cc21 [NORFLOXACIN] | 64 (≈ 200 µM) | 16 (≈ 50.1 µM) | 4 (≈ 12.5 µM) | 16 (≈ 50.1 µM) | 2 (≈ 6.26 µM) |  |  |  | 
2 | CCC(C)CCCCCCC[C@@H]1CC(=O)N[C@@H](CC(C)C)C(=O)N[C@@H](CC(C)C)C(=O)N[C@@H](CC(C)C)C(=O)N[C@@H](CCC(=O)O)C(=O)O1 (some centres undefined) | 8 (≈ 11.5 µM) | 16 (≈ 23 µM) |  | 8 (≈ 11.5 µM) | 32 (≈ 46 µM) | inactive | Non-Toxic | Non-Toxic | 
3 | CCC(C)CC(C)CCCCC[C@@H]1CC(=O)N[C@@H](CC(C)C)C(=O)N[C@@H](CC(C)C)C(=O)N[C@@H](CC(C)C)C(=O)N[C@@H](CCC(=O)O)C(=O)O1 (some centres undefined) | 32 (≈ 45.1 µM) | 16 (≈ 22.6 µM) |  | 16 (≈ 22.6 µM) |  | inactive | Non-Toxic | Non-Toxic | inactive
